From BindingDB's records for doi:10.1021/jm020820h (2002) come the findings set out here.

Molecules are shown by their SMILES.

As usually defined, the EC50 is the concentration at which the effect is half-maximal. Read a high EC50 as a less potent agent.

A short description of assay [1]: Effective concentration required to inhibit HIV-1 induced cytopathicity in CEM cell culture by 50%. Background: Protection from cytopathic effect is a common read-out in antiviral testing.
Assay [2] in a line: Effective concentration required to inhibit HIV-1 induced cytopathicity in MT-4 cell culture by 50%.
Assay [3] addresses T1, Reverse transcriptase/RNaseH (Human immunodeficiency virus 1, UniProt Q72547). Kind of assay: Effective concentration required to inhibit HIV-1 induced cytopathicity in CEM cell culture by 50%. The gist of the method: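 CEM cells at 4 × 10⁵/mL infected with HIV-1 or HIV-2 at ~100 CCID₅₀ per mL, mixed 1:1 with compound dilutions. Giant cell formation scored microscopically after 4 days. EC₅₀ is the concentration inhibiting virus-induced cytopathicity by 50%.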

Assay [4] has as its target T1, Reverse transcriptase/RNaseH. Kind of assay: Effective concentration required to inhibit HIV-1 induced cytopathicity in MT-4 cell culture by 50%. The gist of the method:
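MT-4 cells at 3 × 10⁵/mL infected with HIV-1 or HIV-2 at ~100 CCID₅₀ per mL, mixed 1:1 with compound dilutions. Cytopathicity read by trypan blue dye exclusion after 5 days. EC₅₀ is the concentration giving 50% protection against the virus-induced loss of cell viability.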

`Cc1cn(C2OC(CO[Si](C)(C)C(C)(C)C)C3(OS(=O)(=O)C=C3N)C2O[Si](C)(C)C(C)(C)C)c(=O)n(C)c1=O` (configuration not stated) gave an EC50 in assay [1] of 40 nM. With `Cc1cn(C2OC(CO[Si](C)(C)C(C)(C)C)C3(OS(=O)(=O)C(Br)=C3N)C2O[Si](C)(C)C(C)(C)C)c(=O)[nH]c1=O` (configuration not stated), the figures for the EC50 in assay [1] and in assay [2] were 850 nM and 930 nM, respectively. Turning to `CC=C1C(=N)C2(OS1(=O)=O)C(CO[Si](C)(C)C(C)(C)C)OC(n1cc(C)c(=O)[nH]c1=O)C2O[Si](C)(C)C(C)(C)C` (configuration not stated), the EC50 in assay [3] amounted to 4000 nM; in assay [4], 3200 nM. The like results for `CC=C1C(=N)C2(OS1(=O)=O)C(CO)OC(n1cc(C)c(=O)[nH]c1=O)C2O[Si](C)(C)C(C)(C)C` (configuration not stated) were, in that order, 15000 nM and 23000 nM.

For `COC(=O)CC=C1C(=N)C2(OS1(=O)=O)C(CO[Si](C)(C)C(C)(C)C)OC(n1cc(C)c(=O)[nH]c1=O)C2O[Si](C)(C)C(C)(C)C` (configuration not stated), the EC50 in assay [3] worked out at 3000 nM; in assay [4] it was 3700 nM. The like results for `Cc1cn(C2OC(CO[Si](C)(C)C(C)(C)C)C3(OS(=O)(=O)C(=CCCO)C3=N)C2O[Si](C)(C)C(C)(C)C)c(=O)n(C)c1=O` (configuration not stated) were, in that order, 2800 nM and 5900 nM. With `CC1=C(N)C2(OS1(=O)=O)C(CO[Si](C)(C)C(C)(C)C)OC(n1cc(C)c(=O)n(C)c1=O)C2O[Si](C)(C)C(C)(C)C` (configuration not stated), the EC50 in assay [1] turned out to be 2200 nM; in assay [2] it was 250 nM. Compound `Cc1cn(C2OC(CO[Si](C)(C)C(C)(C)C)C3(OS(=O)(=O)C(c4ccsc4)=C3N)C2O[Si](C)(C)C(C)(C)C)c(=O)n(C)c1=O` (configuration not stated) gave an EC50 in assay [2] of 2300 nM. As for `Cc1cn(C2OC(CO[Si](C)(C)C(C)(C)C)C3(OS(=O)(=O)C(I)=C3N)C2O[Si](C)(C)C(C)(C)C)c(=O)n(C)c1=O` (configuration not stated), the response in assay [2] was half-maximal at 110 nM (EC50). For the compound `Cc1cn(C2OC(CO[Si](C)(C)C(C)(C)C)C3(OS(=O)(=O)C(c4ccccc4)=C3N)C2O[Si](C)(C)C(C)(C)C)c(=O)n(C)c1=O` (configuration not stated), the EC50 in assay [2] was found to be 1700 nM. As for `CCOC(=O)CC=C1C(=N)C2(OS1(=O)=O)C(CO[Si](C)(C)C(C)(C)C)OC(n1cc(C)c(=O)[nH]c1=O)C2O[Si](C)(C)C(C)(C)C` (configuration not stated), the EC50 in assay [3] was 3500 nM; in assay [4] it was 10000 nM. For the compound `Cc1cn(C2OC(CO[Si](C)(C)C(C)(C)C)C3(OS(=O)(=O)C(c4ccccc4)=C3N)C2O[Si](C)(C)C(C)(C)C)c(=O)[nH]c1=O` (configuration not stated), the EC50 stood at 2500 nM in assay [1] and 6700 nM in assay [2]. Take `COC(=O)CC=C1C(=N)C2(OS1(=O)=O)C(CO[Si](C)(C)C(C)(C)C)OC(n1cc(C)c(=O)n(C)c1=O)C2O[Si](C)(C)C(C)(C)C` (configuration not stated): the EC50 in assay [3] worked out at 980 nM; in assay [4] it was 2900 nM.

Take `CNC1=C(C)S(=O)(=O)OC12C(CO[Si](C)(C)C(C)(C)C)OC(n1cc(C)c(=O)n(C)c1=O)C2O[Si](C)(C)C(C)(C)C` (configuration not stated): the EC50 in assay [1] was > 100000 nM; in assay [2], > 250000 nM. On to `Cc1cn([C@@H]2O[C@H](CO[Si](C)(C)C(C)(C)C)[C@@]3(OS(=O)(=O)C(=CCCO)C3=N)[C@H]2O[Si](C)(C)C(C)(C)C)c(=O)[nH]c1=O` [1-[(5R,6R,8R,9R)-4-amino-9-(tert-butyl-dimethyl-silanyloxy)-6-(tert-butyl-dimethyl-silanyloxymethyl)-3-(3-hydroxy-propenyl)-2,2-dioxo-1,7-dioxa-2lambda*6*-thia-spiro[4.4]non-3-en-8-yl]-5-methyl-1H-pyrimidine-2,4-dione], for which the concentration for a half-maximal effect (EC50) in assay [4] was determined as 6600 nM. On to `Cc1cn([C@@H]2O[C@H](CO[Si](C)(C)C(C)(C)C)[C@@]3(OS(=O)(=O)C(I)=C3N)[C@H]2O[Si](C)(C)C(C)(C)C)c(=O)[nH]c1=O` [1-[(5R,6R,8R,9R)-4-amino-9-(tert-butyl-dimethyl-silanyloxy)-6-(tert-butyl-dimethyl-silanyloxymethyl)-3-iodo-2,2-dioxo-1,7-dioxa-2lambda*6*-thia-spiro[4.4]non-3-en-8-yl]-5-methyl-1H-pyrimidine-2,4-dione], for which the figures for the EC50 in assay [1] and in assay [2] were 60 nM and 120 nM, respectively.
